Consider seven molecules from article PMC5908246 (Cell reports, 2018).

“Also recorded” adds a separate entry of the source. Like-named read-outs stand apart in the source and are kept apart here.

One may read the Kd as the equilibrium constant for the complex coming apart.

For data set [1], the target named is Gcn4 tAD (residues 1–134) labeled with Oregon Green 488 (S. cerevisiae) (UniProt P03069). Briefly: fluorescence polarisation. On the technique in general: Polarisation of emitted light reports the rotation of a fluorescent probe.
The target of data set [2] is Med15 activator-binding domain 1 (ABD1) (S. cerevisiae (yeast)) (UniProt P19659). As to the kind of experiment: ITC. Background: In ITC the heat of successive injections is recorded.
The target of data set [3] is Gcn4 N-terminal activation domain (nAD; residues 1–100) (S. cerevisiae) (UniProt P03069). As to the kind of experiment: ITC.
The target of data set [4] is Gcn4 cAD (residues 101–134) labeled with Oregon Green 488 (S. cerevisiae) (UniProt P03069). Briefly: fluorescence polarisation.
Data set [5] concerns Med15 KIX123. As to the kind of experiment: Fluorescence polarization binding, Med15 KIX123. Details: species or system S. cerevisiae. The conditions noted are these: KIX123 vs ABD123. In short, it runs like this: (§1)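 Gcn4 tAD peptide labelled with Oregon Green 488 was titrated with 15 Med15 concentrations spanning 0–250 μM (ABD123 or KIX123). Proteins were in 20 mM KH2PO4 (pH 7.5), 200 mM KCl. Polarization was read on a Beacon 2000. Kd came from non-linear regression to a one-site total binding model (Bmax·X/(Kd+X) + NS·X + background).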

Data set [6] relates to individual Med15 ABDs. Briefly: ITC and/or FP binding to individual Med15 ABDs. Further details: species or system S. cerevisiae. In short, it runs like this:
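Med15 ABD and Gcn4 AD proteins came from E. coli BL21(DE3) RIL and were polished by size exclusion into 20 mM KH₂PO₄ (pH 7.5), 200 mM KCl; concentrations were set by UV-Vis. FP used Oregon Green 488-labelled Gcn4 peptides, with 15 Med15 concentrations (0–250 µM) against tAD and 0–225 µM ABD3 against cAD. FP data were fit to a one-site total binding model with a nonspecific term. ITC data were fit to a single-site model.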

For data set [7], the target named is T1, Med15 ABD123 (Saccharomyces cerevisiae, UniProt P19659, DEL239-272/DEL373-483).
T1 sequence (P19659 with tags, fused parts or gaps DEL239-272/DEL373-483): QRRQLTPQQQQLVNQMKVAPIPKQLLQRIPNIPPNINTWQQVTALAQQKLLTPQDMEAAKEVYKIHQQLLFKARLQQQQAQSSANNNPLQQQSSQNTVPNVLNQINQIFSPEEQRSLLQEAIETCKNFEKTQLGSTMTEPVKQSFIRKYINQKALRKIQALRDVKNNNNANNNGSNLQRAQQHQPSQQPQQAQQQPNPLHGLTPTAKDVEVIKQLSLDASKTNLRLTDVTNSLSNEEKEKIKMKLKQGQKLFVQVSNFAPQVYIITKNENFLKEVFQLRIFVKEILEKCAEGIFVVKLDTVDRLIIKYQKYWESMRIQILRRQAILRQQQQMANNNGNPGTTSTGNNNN
As to the kind of experiment: Fluorescence polarization binding, Med15 ABD123. Conditions: tAD binding to ABD123. Details: species or system S. cerevisiae. In short, it runs like this:
as §1

The target of data set [8] is T2, Med15 ABD2 (Saccharomyces cerevisiae, UniProt P19659).
T2 sequence (P19659 277-368): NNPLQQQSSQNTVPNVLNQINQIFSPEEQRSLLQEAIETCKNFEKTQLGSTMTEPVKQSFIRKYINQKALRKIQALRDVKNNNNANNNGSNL
Conditions: FP; Oregon Green 488-labeled Gcn4 peptide; ref Herbig et al., 2010; cited from earlier work.

Data set [9] deals with T2, Med15 ABD2. Briefly: NMR secondary structure propensity upon binding ABD2. Details: species or system S. cerevisiae. Conditions: bound to ABD2, saturating; backbone chemical shifts, ncSPC; 25°C. In short, it runs like this: (§2)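 ¹³C,¹⁵N-labelled Gcn4 nAD was titrated with unlabelled Med15 ABD at ~200 μM labelled sample. Bound-state assignments were checked by triple-resonance experiments. Secondary structure propensity came from backbone chemical shifts via ncSPC.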

Data set [10] deals with T2, Med15 ABD2. As to the kind of experiment: ITC binding, Med15 ABD2. Further details: species or system S. cerevisiae. The conditions noted are these: 20 mM KH2PO4 (pH 7.5), 200 mM KCl, nAD 0.111 mM vs ABD2 1.60 mM, ABD2 0.224 mM vs cAD 2.35 mM, not measurable due to weak binding or low heats of binding.
Data set [11] addresses T3, Med15 ABD1 (Saccharomyces cerevisiae, UniProt P19659).
T3 sequence (P19659 158-238 limits assumed): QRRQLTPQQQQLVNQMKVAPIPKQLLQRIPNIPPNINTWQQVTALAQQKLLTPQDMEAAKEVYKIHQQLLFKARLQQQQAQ
Conditions: FP; Oregon Green 488-labeled Gcn4 peptide; ref Herbig et al., 2010; cited from earlier work.

The target in data set [12] is T3, Med15 ABD1. As to the kind of experiment: ITC binding, Med15 ABD1. Details: species or system S. cerevisiae. The conditions noted are these: 200 mM KCl. In short, it runs like this:
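ITC was run on a MicroCal ITC200 in 20 mM KH2PO4 (pH 7.5), 200 mM KCl. Med15 ABD1 in the cell (0.150 mM) was titrated with Gcn4 nAD from the syringe (1.50 mM). Thermodynamic parameters came from a single binding site model fit.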

For data set [13], the target named is T4, Med15 ABD3 (Saccharomyces cerevisiae, UniProt P19659).
T4 sequence (P19659 484-651): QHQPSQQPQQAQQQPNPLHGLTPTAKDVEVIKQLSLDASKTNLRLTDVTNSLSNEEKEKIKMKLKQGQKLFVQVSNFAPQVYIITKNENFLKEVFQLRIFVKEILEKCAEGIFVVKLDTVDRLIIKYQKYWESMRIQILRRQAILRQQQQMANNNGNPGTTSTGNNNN
The conditions noted are these: FP; Oregon Green 488-labeled Gcn4 peptide; ref Herbig et al., 2010; cited from earlier work.

Data set [14] addresses T5, Med15 KIX (Saccharomyces cerevisiae, UniProt P19659).
T5 sequence (P19659 6-91): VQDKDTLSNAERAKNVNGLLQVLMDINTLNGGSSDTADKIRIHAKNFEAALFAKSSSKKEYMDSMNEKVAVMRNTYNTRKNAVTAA
The conditions noted are these: FP; Oregon Green 488-labeled Gcn4 peptide; ref Herbig et al., 2010; cited from earlier work.

In data set [15] the test system is Med15 KIX domain (in KIX123). As to the kind of experiment: EDC crosslinking-MS, KIX123-tAD, links to KIX. The data set is classed as binding, S. cerevisiae. Conditions: EDC 7.5 mM, Sulfo-NHS 2 mM, 2 hr, room temperature; Gcn4 1–140. In short, it runs like this:
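Gcn4 AD and KIX123 were purified by size exclusion into PBS (pH 7.2) and cross-linked for 2 hr at room temperature. Samples were reduced (50 mM TCEP, 8 M urea, 37°C, 15 min), alkylated (15 mM iodoacetamide, dark, 37°C, 1 hr), diluted 10-fold in 100 mM ammonium bicarbonate and digested overnight at 37°C with trypsin (1:15 w/w). After C18 cleanup, peptides were run on an Orbitrap Elite with HCD and a 90 min 5–40% ACN gradient. pLink and Nexus searches used 5% FDR, and a crosslink required ≥4 consecutive b/y ions per peptide.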

The target of data set [16] is T3, Med15 ABD1. As to the kind of experiment: NMR secondary structure propensity upon binding ABD1. Further details: species or system S. cerevisiae. Conditions: bound to ABD1; backbone chemical shifts, ncSPC; 25°C. In short, it runs like this:
as §2

Data set [17] has as its target T1, Med15 ABD123. Conditions: FP; Oregon Green 488-labeled Gcn4 peptide; ref Herbig et al., 2010; cited from earlier work.
In data set [18] the target is T4, Med15 ABD3. Briefly: ITC binding, Med15 ABD3. Details: species or system S. cerevisiae. Conditions: 20 mM KH2PO4 (pH 7.5), 200 mM KCl. In short, it runs like this: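 ITC was run on a MicroCal ITC200 in 20 mM KH2PO4 (pH 7.5), 200 mM KCl. In one run, Gcn4 nAD in the cell (0.111 mM) was titrated with Med15 ABD3 from the syringe (1.12 mM). In the other, ABD3 in the cell (0.236 mM) was titrated with Gcn4 cAD (2.35 mM). Data were fitted with a single binding site model.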

Molecule “Med15 activator-binding domain 2 (ABD2; residues 277–368) (from UniProt P19659 277-368) (domain or fragment)” yielded a dissociation constant Kd in data set [1] of 19.5 µM.

For the molecule “Gcn4 N-terminal activation domain (nAD; residues 1–100) (from UniProt P03069 1-100) (domain or fragment)”, in [2], the Kd came to 10.8 µM and the dH worked out at 2.45 kcal/mol.

“Med15 158–651 Δ239–272, Δ373–483 (ABD123) (from UniProt P19659 158-651) (domain or fragment)” registered an equilibrium dissociation constant (Kd) in data set [1] of 0.109 µM.

For “Med15 activator-binding domain 3 (ABD3; Med15 484–651) (from UniProt P19659 484-651) (domain or fragment)”, the Kd in [3] came to 23.9 µM; in data set [1], 4.4 µM; in data set [4], 13.9 µM. This molecule also showed a dH in data set [3] of 7.02 kcal/mol.

For “Med15 activator-binding domain 1 (ABD1) (from UniProt P19659 158-238) (domain or fragment)”, in [1], the equilibrium dissociation constant (Kd) is 2.66 µM.

B1: tAD: tandem AD polypeptide, Gcn4 residues 1–134 (1–140 in crosslinking) (protein, UniProt P03069 1-134, looked up, fragment)
chain: MSEYQPSLFALNPMGFSPLDGSKSTNENVSASTSTAKPMVGQLIFDKFIKTEEDPIIKQDTPSNLDFDFALPQTATAPDAKTVLPIPELDDAVVESFFSSSTDSTPMFEYENLEDNSKEWTSLFDNDIPVTTDD
Turning to B1, the “increase of Gcn4 affinity by presence of KIX along with ABD1,2,3” value in [5] is recorded as ~ 30%. In data set [6], the “affinity for individual ABDs (in words)” value is recorded as “affinity close to the stronger of the individual nAD or cAD interactions”. Moreover, in [7], the “higher affinity than the strongest piecemeal interaction” value is on record as “about 20 fold”.

B2: nAD: N-terminal activation domain of Gcn4, residues 1–100 (protein, UniProt P03069 1-100, looked up, fragment)
chain: MSEYQPSLFALNPMGFSPLDGSKSTNENVSASTSTAKPMVGQLIFDKFIKTEEDPIIKQDTPSNLDFDFALPQTATAPDAKTVLPIPELDDAVVESFFSS
In the case of B2, the Kd in data set [8] is 21.8 ± 3.8 µM; in [10], “unable to measure”; in data set [11], 3.3 ± 0.5 µM; in data set [12] (Microcal ITC200, 20 mM KH2PO4 (pH 7.5), cell ABD1 0.150 mM, syringe nAD 1.50 mM, single binding site model) it was 10.8 ± 1.5 µM; in [13], 2.6 ± 0.4 µM; in [14], “neither nAD nor cAD showed detectable KIX binding; also recorded: unable to measure”. The Kd in [17] is 0.36 ± 0.02 µM; in data set [18] (nAD 0.111 mM vs ABD3 1.12 mM, ABD3 0.236 mM vs cAD 2.35 mM, single binding site model), 23.9 ± 2 µM. Besides, the “helical content of C-terminal hydrophobic cluster (residues 94–98)” value in data set [9] is reported as ~ 25%. For the same molecule, the ΔH in data set [12] (20 mM KH2PO4 (pH 7.5), nAD) is 2,454 ± 78 cal/mol; in [18], 7,015 ± 221 cal/mol. Besides, in data set [12] (20 mM KH2PO4 (pH 7.5), nAD), the ΔS is reported as 31.0 cal/mol/deg. For the same molecule, in data set [15], the “crosslinks to Med15 KIX domain” value is listed as “crosslinks extensively to Gcn4 in the large complex, mainly to nAD”. Further, the “helical content of the other three nAD hydrophobic clusters” value in [16] is recorded as below 20%.
